From ChEMBL document CHEMBL2010788, “Consequences of linker length alteration of the α7 nicotinic acetylcholine receptor (nAChR) agonist, SEN12333” (Bioorg Med Chem Lett, 2012)
Active and inactive are the calls of the source. No cut-off for these calls is given here.

Legend:
[1] = biological target: Neuronal acetylcholine receptor; alpha4/beta2 (Rattus norvegicus, UniProt P09483+P12390); assay: Displacement of [3H]epibatidine from rat alpha4beta2 nAChR expressed in […] cells after 4 hrs by liquid scintillation counting; format: cell-based
How it was run: (§1)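 Competition binding against racemic [³H]epibatidine. Receptor source: membrane homogenates of HEK293 cells stably transfected with the rat nAChR subtype (α3β4, α4β2 or α7). Affinity reported as Ki.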

[2] = biological target: Neuronal acetylcholine receptor; alpha3/beta4 (Rattus norvegicus, UniProt P04757+P12392); assay: Displacement of [3H]epibatidine from rat alpha3beta4 nAChR expressed in […] cells after 4 hrs by liquid scintillation counting; format: cell-based; how it was run: as §1
[3] = biological target: T1, Neuronal acetylcholine receptor subunit alpha-7 (Rattus norvegicus, UniProt Q05941); assay: Displacement of [3H]epibatidine from rat alpha7 nAChR expressed in […] cells after 4 hrs by liquid scintillation counting; format: cell-based; how it was run: as §1
[4] = biological target: Neuronal acetylcholine receptor subunit alpha-7 (Rattus norvegicus) (UniProt Q05941); assay: Agonist activity at wild type rat recombinant alpha7 nAChR expressed in Xenopus oocyte at 100 uM by voltage clamp electrophysiology assay; format: functional
[5] = biological target: Neuronal acetylcholine receptor subunit alpha-7 (Rattus norvegicus) (UniProt Q05941); assay: Antagonist activity at wild type rat recombinant alpha7 nAChR expressed in Xenopus oocyte assessed as inhibition of ACh-gated current at 100 uM by voltage clamp electrophysiology assay; format: functional
[6] = biological target: Neuronal acetylcholine receptor subunit alpha-7 (Rattus norvegicus) (UniProt Q05941); assay: Partial agonist activity at wild type rat alpha7 nAChR expressed in Xenopus oocyte by voltage clamp electrophysiology assay relative to acetylcholine; format: functional
[7] = biological target: T1, Neuronal acetylcholine receptor subunit alpha-7; assay: Partial agonist activity at wild type rat recombinant alpha7 nAChR expressed in Xenopus oocyte by voltage clamp electrophysiology assay; format: functional

Sequence of Neuronal acetylcholine receptor subunit alpha-7 (Rattus norvegicus) (Q05941 whole entry): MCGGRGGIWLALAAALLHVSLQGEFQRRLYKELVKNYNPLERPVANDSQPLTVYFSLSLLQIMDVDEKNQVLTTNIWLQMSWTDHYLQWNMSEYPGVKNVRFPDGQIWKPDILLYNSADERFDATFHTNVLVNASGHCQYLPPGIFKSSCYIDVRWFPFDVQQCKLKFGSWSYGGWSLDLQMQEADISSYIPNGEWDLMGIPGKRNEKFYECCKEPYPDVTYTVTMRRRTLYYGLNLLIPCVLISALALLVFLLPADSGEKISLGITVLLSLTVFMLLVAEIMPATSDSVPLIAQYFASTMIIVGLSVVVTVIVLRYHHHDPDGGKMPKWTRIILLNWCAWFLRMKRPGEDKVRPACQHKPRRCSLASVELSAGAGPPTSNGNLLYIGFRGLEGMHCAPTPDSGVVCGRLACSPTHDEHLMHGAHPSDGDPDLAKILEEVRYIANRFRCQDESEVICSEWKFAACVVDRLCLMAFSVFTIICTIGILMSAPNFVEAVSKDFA
T1 sequence (Q05941 whole entry): as above
Sequence of Neuronal acetylcholine receptor; alpha3/beta4 (P04757 whole entry): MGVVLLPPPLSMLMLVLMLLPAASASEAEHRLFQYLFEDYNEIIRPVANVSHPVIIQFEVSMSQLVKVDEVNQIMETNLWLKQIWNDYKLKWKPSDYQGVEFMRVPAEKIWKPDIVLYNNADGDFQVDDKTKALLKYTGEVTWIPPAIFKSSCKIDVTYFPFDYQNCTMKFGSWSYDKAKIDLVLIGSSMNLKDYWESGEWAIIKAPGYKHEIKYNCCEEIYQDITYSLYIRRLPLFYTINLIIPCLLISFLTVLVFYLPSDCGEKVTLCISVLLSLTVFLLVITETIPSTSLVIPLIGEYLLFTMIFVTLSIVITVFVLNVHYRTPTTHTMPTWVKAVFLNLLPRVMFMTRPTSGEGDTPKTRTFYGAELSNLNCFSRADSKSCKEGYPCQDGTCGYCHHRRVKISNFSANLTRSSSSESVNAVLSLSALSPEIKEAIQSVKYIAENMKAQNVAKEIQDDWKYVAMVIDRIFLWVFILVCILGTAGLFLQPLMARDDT
Sequence of Neuronal acetylcholine receptor; alpha3/beta4 (P12392 whole entry): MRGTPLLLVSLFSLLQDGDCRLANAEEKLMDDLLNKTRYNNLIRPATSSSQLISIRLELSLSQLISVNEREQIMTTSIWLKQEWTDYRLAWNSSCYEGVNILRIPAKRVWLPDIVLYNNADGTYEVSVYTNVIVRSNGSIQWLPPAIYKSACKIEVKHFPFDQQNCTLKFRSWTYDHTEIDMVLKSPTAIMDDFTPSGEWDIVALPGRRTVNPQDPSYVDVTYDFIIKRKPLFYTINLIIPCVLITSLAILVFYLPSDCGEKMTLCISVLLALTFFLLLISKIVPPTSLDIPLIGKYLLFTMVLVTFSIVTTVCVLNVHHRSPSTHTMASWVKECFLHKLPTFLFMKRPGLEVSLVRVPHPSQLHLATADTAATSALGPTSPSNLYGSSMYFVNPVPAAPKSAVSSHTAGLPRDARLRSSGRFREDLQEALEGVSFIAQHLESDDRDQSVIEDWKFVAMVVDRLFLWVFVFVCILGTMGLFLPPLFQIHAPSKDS
Sequence of Neuronal acetylcholine receptor; alpha4/beta2 (P09483 whole entry): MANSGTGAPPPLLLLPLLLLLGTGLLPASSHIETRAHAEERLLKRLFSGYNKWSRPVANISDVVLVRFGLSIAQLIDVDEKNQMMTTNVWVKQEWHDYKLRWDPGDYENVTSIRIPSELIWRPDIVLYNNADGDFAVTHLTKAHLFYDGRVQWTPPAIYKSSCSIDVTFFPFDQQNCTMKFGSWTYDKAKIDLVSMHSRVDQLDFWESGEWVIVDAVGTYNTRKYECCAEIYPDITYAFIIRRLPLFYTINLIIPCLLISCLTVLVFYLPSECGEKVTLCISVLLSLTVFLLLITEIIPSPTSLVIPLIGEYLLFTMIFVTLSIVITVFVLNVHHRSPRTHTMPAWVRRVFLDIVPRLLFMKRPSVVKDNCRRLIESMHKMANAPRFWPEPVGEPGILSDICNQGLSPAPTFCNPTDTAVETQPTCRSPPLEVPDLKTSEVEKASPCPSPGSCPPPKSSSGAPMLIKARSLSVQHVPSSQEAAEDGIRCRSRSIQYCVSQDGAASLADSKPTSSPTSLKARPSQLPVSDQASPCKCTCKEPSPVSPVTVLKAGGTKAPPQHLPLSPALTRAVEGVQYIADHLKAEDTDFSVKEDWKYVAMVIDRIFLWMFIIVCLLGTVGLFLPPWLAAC
Sequence of Neuronal acetylcholine receptor; alpha4/beta2 (P12390 whole entry): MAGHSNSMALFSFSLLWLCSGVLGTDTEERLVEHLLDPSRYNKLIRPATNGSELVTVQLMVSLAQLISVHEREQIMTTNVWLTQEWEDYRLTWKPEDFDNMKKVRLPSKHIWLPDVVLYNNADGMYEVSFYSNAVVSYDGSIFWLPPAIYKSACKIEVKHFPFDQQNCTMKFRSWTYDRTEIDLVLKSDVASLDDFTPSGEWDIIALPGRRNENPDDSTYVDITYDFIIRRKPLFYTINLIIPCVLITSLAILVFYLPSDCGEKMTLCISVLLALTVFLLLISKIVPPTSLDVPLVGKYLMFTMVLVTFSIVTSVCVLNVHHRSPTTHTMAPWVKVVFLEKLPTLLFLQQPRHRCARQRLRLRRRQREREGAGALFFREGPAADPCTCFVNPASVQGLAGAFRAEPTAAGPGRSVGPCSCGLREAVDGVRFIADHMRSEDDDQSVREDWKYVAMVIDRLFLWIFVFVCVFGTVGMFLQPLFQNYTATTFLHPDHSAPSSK

## O=C(CN1CCOCC1)Nc1ccc(-c2cccnc2)cc1
[1]
  Ki: > 10 µM
[2]
  Ki: > 10 µM
[3]
  Ki: 3.9 µM
[4]
  Activity: inactive
[5]
  inhibition: inactive

## O=C(CCCCCN1CCOCC1)Nc1ccc(-c2cccnc2)cc1
[1]
  Ki: > 10 µM
[2]
  Ki: > 10 µM
[3]
  Ki: > 10 µM
[4]
  Activity: inactive
[5]
  inhibition: inactive

## O=C(CCCCN1CCOCC1)Nc1ccc(-c2cccnc2)cc1
[1]
  Ki: > 10 µM
[2]
  Ki: > 10 µM
[3]
  Ki: 0.5 µM
[6]
  Activity: 11%
[7]
  EC50: 9.5 µM

## O=C(CCN1CCOCC1)Nc1ccc(-c2cccnc2)cc1
[1]
  Ki: > 10 µM
[2]
  Ki: > 10 µM
[3]
  Ki: > 10 µM
[4]
  Activity: inactive
[5]
  inhibition: inactive

## O=C(CCCN1CCOCC1)Nc1ccc(-c2cccnc2)cc1
[1]
  Ki: > 10 µM
[2]
  Ki: > 10 µM
[3]
  Ki: > 10 µM
[4]
  Activity: inactive
[5]
  inhibition: inactive
